Results published in article PMC6392825 (ChemistryOpen, 2019).
≈ marks a conversion by molar mass, not a printed value.

Legend:
[1] = Water solubility, shake flask method, 0.1 M phosphate buffer pH 6.8; assay type: physicochemical; conditions: 37 °C, pH 6.8, aqueous buffer, thermodynamic from solid
[2] = Chemical antioxidant capacity, FRAP assay
[3] = tested on: HepG2; assay: Cytotoxicity, mitochondrial activity; assay type: cell-based; conditions: Homo sapiens, HepG2, 72 h, read-out: IC50 MTT
Summary of the method: (§1)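 Seeded at 20000 cells/well in DMEM and grown 24 h at 37 °C, 10% CO2. Medium was then replaced with serum-free medium holding test compound (25 mM DMSO stock) at various concentrations for 72 h, in triplicate; doxorubicin was the positive control. MTT (5 mg/mL stock in PBS) added for 2 h, formazan dissolved in DMSO, A570. IC50 derived from % surviving cells, reported as mean ± SD combined with SRB data.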

[4] = tested on: HT‐29; assay: Cytotoxicity, mitochondrial activity; assay type: cell-based; conditions: Homo sapiens, HT-29, 72 h, read-out: IC50 MTT
Summary of the method: as §1

[5] = tested on: Caco‐2; assay: Cytotoxicity, mitochondrial activity; assay type: cell-based; conditions: Homo sapiens, Caco-2, 72 h, read-out: IC50 MTT
Summary of the method: as §1

[6] = tested on: EA.hy926; assay: Cytotoxicity, mitochondrial activity; assay type: cell-based; conditions: Homo sapiens, EA.hy 926, 72 h, read-out: IC50 MTT
Summary of the method: as §1

[7] = tested on: HepG2; assay: Cell growth inhibition, protein content; assay type: cell-based; conditions: Homo sapiens, HepG2, 72 h, read-out: IC50 SRB
Summary of the method: (§2)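 Cell lines from ATCC, grown in DMEM+glutamax with 1% NEAA, 1% P/S and 10% FBS at 37 °C, 10% CO2. Seeded at 20000 cells/well for 24 h, then exposed to test compound (25 mM DMSO stock) for three days. Fixed with cold TCA for 1 h at 4 °C, stained 30 min with 0.4% SRB in 1% acetic acid, dissolved in 10 mM Tris, A490. Triplicate; IC50 given as mean ± SD combined with MTT data (n ≥ 3).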

[8] = tested on: HT‐29; assay: Cell growth inhibition, protein content; assay type: cell-based; conditions: Homo sapiens, HT-29, 72 h, read-out: IC50 SRB
Summary of the method: as §2

[9] = tested on: Caco‐2; assay: Cell growth inhibition, protein content; assay type: cell-based; conditions: Homo sapiens, Caco-2, 72 h, read-out: IC50 SRB
Summary of the method: as §2

[10] = tested on: EA.hy926; assay: Cell growth inhibition, protein content; assay type: cell-based; conditions: Homo sapiens, EA.hy 926, 72 h, read-out: IC50 SRB
Summary of the method: as §2

[11] = tested on: HepG2; assay: Intracellular ROS assay; assay type: cell-based; conditions: for change of intracellular ROS in words: HepG2, vs untreated control, 10 and 1 μM; for activity at 1 µM / activity at 10 µM: Homo sapiens, HepG2, read-out: Intracellular ROS, percentage compared to the untreated control cells (ROS/SRB)
Summary of the method: (§3)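 Cells seeded at 20000/well and grown 24 h at 37 °C, 10% CO2, then treated with test compound at 10 and 1 μM in serum-free medium. NAC and doxorubicin served as controls. After a PBS wash, cells were loaded with 20 μM DCFH-DA for 30 min, washed, and held 1 h in phenol red-free DMEM. Fluorescence read at ex 485/em 535 nm and normalized to SRB in the same well. Reported as % of untreated control, n ≥ 3, two-tailed t-test with unequal variances.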

[12] = tested on: HT‐29; assay: Intracellular ROS assay; assay type: cell-based; conditions: for activity at 1 µM / activity at 10 µM: Homo sapiens, HT-29, read-out: Intracellular ROS, percentage compared to the untreated control cells (ROS/SRB)
Summary of the method: as §3

[13] = tested on: Caco‐2; assay: Intracellular ROS assay; assay type: cell-based; conditions: for activity at 1 µM / activity at 10 µM: Homo sapiens, Caco-2, read-out: Intracellular ROS, percentage compared to the untreated control cells (ROS/SRB)
Summary of the method: as §3

[14] = tested on: EA.hy926; assay: Intracellular ROS assay; assay type: cell-based; conditions: for activity at 1 µM / activity at 10 µM: Homo sapiens, EA.hy 926, read-out: Intracellular ROS, percentage compared to the untreated control cells (ROS/SRB)
Summary of the method: as §3

## O=C(/C=C(O)/C=C/c1cccnc1)/C=C/c1c[nH]c2ccccc12 [3 h, (1E,4Z,6E)‐5‐Hydroxy‐1‐(1H‐indol‐3‐yl)‐7‐(pyridin‐3‐yl)hepta‐1,4,6‐trien‐3‐one]
[1]
  solubility at 90 min: 5.3 ± 0.1 µM (≈ 1.68 µg/mL)
  solubility at 24 h: 5.4 ± 0.1 µM (≈ 1.71 µg/mL)
[2]
  FRAP (Trolox equivalent per μM): 0.13 Trolox equivalent per μM
  FRAP (curcumin equivalent per μM): 0.12 curcumin equivalent per μM
[3]
  IC50: 5 ± 0.3 µM
[4]
  IC50: 6.4 ± 0.8 µM
[5]
  IC50: 6.7 ± 0.4 µM
[6]
  IC50: 6.2 ± 0.3 µM
[7]
  IC50: 10.2 ± 0.4 µM
[8]
  IC50: 34.6 ± 0.8 µM
[9]
  IC50: 10.3 ± 0.1 µM
[10]
  IC50: 2.9 ± 0.1 µM
[11]
  change of intracellular ROS in words: significantly increased ROS production
  activity at 1 µM: 115 ± 4.5%
  activity at 10 µM: 112 ± 4.9%
[12]
  activity at 1 µM: 82.3 ± 1.5%
  activity at 10 µM: 95.6 ± 4.2%
[13]
  activity at 1 µM: 111 ± 3.2%
  activity at 10 µM: 128 ± 8.2%
[14]
  activity at 1 µM: 97.9 ± 9.8%
  activity at 10 µM: 107 ± 5.3%

## COc1cc(/C=C/C(=O)/C=C(O)/C=C/c2c[nH]c3ccccc23)ccc1O [3 g, (1E,4Z,6E)‐5‐Hydroxy‐1‐(4‐hydroxy‐3‐methoxyphenyl)‐7‐(1H‐indol‐3‐yl)hepta‐1,4,6‐trien‐3‐one]
[1]
  solubility at 90 min: 7.6 ± 0.9 µM (≈ 2.75 µg/mL)
  solubility at 24 h: 13.2 ± 0.3 µM (≈ 4.77 µg/mL)
[2]
  FRAP (Trolox equivalent per μM): 0.44 Trolox equivalent per μM
  FRAP (curcumin equivalent per μM): 0.42 curcumin equivalent per μM
[3]
  IC50: 19.5 ± 0.6 µM
[4]
  IC50: 12.9 ± 0.9 µM
[5]
  IC50: 5.8 ± 0.3 µM
[6]
  IC50: 19 ± 0.4 µM
[7]
  IC50: 13.5 ± 1.1 µM
[8]
  IC50: 40.5 ± 4.3 µM
[9]
  IC50: 37.9 ± 1.8 µM
[10]
  IC50: 45.1 ± 2.6 µM
[11]
  activity at 1 µM: 111 ± 14.5%
  activity at 10 µM: 104 ± 12%
[12]
  activity at 1 µM: 85.7 ± 1.3%
  activity at 10 µM: 90.4 ± 5.1%
[13]
  activity at 1 µM: 102 ± 11.3%
  activity at 10 µM: 111 ± 3.1%
[14]
  activity at 1 µM: 129 ± 9.2%
  activity at 10 µM: 92.7 ± 6.1%

## CC(=O)N[C@@H](CS)C(=O)O [NAC, N‐acetyl‐L‐cysteine, reference compound]
[11]
  change of intracellular ROS in words: significant decrease in ROS generation
  activity at 1 µM: 77.1 ± 7.8%
  activity at 10 µM: 63.1 ± 4.3%
[12]; HT‐29, vs untreated control, 10 and 1 μM
  change of intracellular ROS in words: significant decrease in ROS generation
[12]
  activity at 1 µM: 82.7 ± 3.4%
  activity at 10 µM: 75.3 ± 3.3%
[13]; Caco‐2, vs untreated control, 10 and 1 μM
  change of intracellular ROS in words: significant decrease in ROS generation
[13]
  activity at 1 µM: 83.7 ± 6.2%
  activity at 10 µM: 83.5 ± 5.1%
[14]; EA.hy926, vs untreated control, 10 and 1 μM
  change of intracellular ROS in words: significant decrease in ROS generation
[14]
  activity at 1 µM: 84.2 ± 4.8%
  activity at 10 µM: 76.6 ± 8.3%

## Cc1c(C)c2c(c(C)c1O)CCC(C)(C(=O)O)O2 (centres unmarked) [Trolox, reference compound]
[2]
  FRAP (curcumin equivalent per μM): 1.00 curcumin equivalent per μM

## O=C(/C=C(O)/C=C/c1ccncc1)/C=C/c1c[nH]c2ccccc12 [3 i, (1E,4Z,6E)‐5‐Hydroxy‐1‐(1H‐indol‐3‐yl)‐7‐(pyridin‐4‐yl)hepta‐1,4,6‐trien‐3‐one]
[1]
  solubility at 90 min: 7.8 ± 0.1 µM (≈ 2.47 µg/mL)
  solubility at 24 h: 7.7 ± 0.6 µM (≈ 2.44 µg/mL)
[2]
  FRAP (Trolox equivalent per μM): 0.19 Trolox equivalent per μM
  FRAP (curcumin equivalent per μM): 0.18 curcumin equivalent per μM
[3]
  IC50: 48.5 ± 1.7 µM
[4]
  IC50: 42 ± 1 µM
[5]
  IC50: 47.1 ± 1.6 µM
[6]
  IC50: 34.9 ± 1.3 µM
[7]
  IC50: > 75 µM
[8]
  IC50: 64.2 ± 2.76 µM
[9]
  IC50: 29.8 ± 2.3 µM
[10]
  IC50: > 75 µM
[11]
  activity at 1 µM: 125 ± 12%
  activity at 10 µM: 147 ± 12.8%
[12]
  activity at 1 µM: 73.3 ± 7.8%
  activity at 10 µM: 73.6 ± 5.3%
[13]
  activity at 1 µM: 101 ± 5.1%
  activity at 10 µM: 89.7 ± 8.9%
[14]
  activity at 1 µM: 106 ± 10.5%
  activity at 10 µM: 119 ± 2.9%

## COc1cc(/C=C/C(=O)CC(=O)/C=C/c2ccc(O)c(OC)c2)ccc1O [Cur, curcumin, reference compound]
[1]
  solubility at 90 min: 2.7 ± 0.1 µM (≈ 0.995 µg/mL)
[2]
  FRAP (Trolox equivalent per μM): 1.00 Trolox equivalent per μM
[3]
  IC50: 25.3 ± 0.9 µM
[4]
  IC50: 43.4 ± 4.6 µM
[5]
  IC50: 47.6 ± 1.5 µM
[6]
  IC50: 46.8 ± 0.7 µM
[7]
  IC50: 22.1 ± 2.6 µM
[8]
  IC50: 52.3 ± 3.8 µM
[9]
  IC50: 39.1 ± 0.1 µM
[10]
  IC50: 58.4 ± 4.2 µM
[11]
  activity at 1 µM: 90.8 ± 12%
  activity at 10 µM: 101 ± 8.8%
[12]
  activity at 1 µM: 106 ± 8.4%
  activity at 10 µM: 86.5 ± 4.5%
[13]
  activity at 1 µM: 131 ± 3.6%
  activity at 10 µM: 115 ± 7.2%
[14]
  activity at 1 µM: 100 ± 7.7%
  activity at 10 µM: 97.6 ± 5.7%

## O=C(/C=C(O)/C=C/c1ccc[nH]1)/C=C/c1c[nH]c2ccccc12 [3 l, (1E,4Z,6E)‐5‐Hydroxy‐1‐(1H‐indol‐3‐yl)‐7‐(1H‐pyrrol‐2‐yl)hepta‐1,4,6‐trien‐3‐one]
[1]
  solubility at 90 min: 12.2 ± 0.3 µM (≈ 3.71 µg/mL)
  solubility at 24 h: 12 ± 0.7 µM (≈ 3.65 µg/mL)
[2]
  FRAP (Trolox equivalent per μM): 0.29 Trolox equivalent per μM
  FRAP (curcumin equivalent per μM): 0.27 curcumin equivalent per μM
[3]
  IC50: 16.5 ± 0.4 µM
[4]
  IC50: 10.5 ± 0.1 µM
[5]
  IC50: 6.5 ± 0.2 µM
[6]
  IC50: 3.3 ± 0.1 µM
[7]
  IC50: 9.8 ± 0.3 µM
[8]
  IC50: 10 ± 0.1 µM
[9]
  IC50: 10.1 ± 0.5 µM
[10]
  IC50: 4.2 ± 0.3 µM
[11]
  activity at 1 µM: 600 ± 61.8%
  activity at 10 µM: 998 ± 60.2%
[12]
  activity at 1 µM: 152 ± 8.8%
  activity at 10 µM: 558 ± 96.3%
[13]
  activity at 1 µM: 410 ± 31.9%
  activity at 10 µM: 767.2 ± 4.1%
[14]
  activity at 1 µM: 438 ± 46.1%
  activity at 10 µM: 826 ± 22.7%

## O=C1O[C@H]([C@@H](O)CO)C(O)=C1O [Ascorbic acid, ascorbic acid, reference compound]
[2]
  FRAP (Trolox equivalent per μM): 0.60 Trolox equivalent per μM
  FRAP (curcumin equivalent per μM): 0.57 curcumin equivalent per μM

## Cc1c(C)c2c(c(C)c1O)CC[C@@](C)(CCC[C@H](C)CCC[C@H](C)CCCC(C)C)O2 [α‐Tocopherol, α‐tocopherol, reference compound]
[2]
  FRAP (Trolox equivalent per μM): 0.70 Trolox equivalent per μM
  FRAP (curcumin equivalent per μM): 0.68 curcumin equivalent per μM
